Assay results from ChEMBL document CHEMBL1156167 (Bioorg Med Chem Lett, 2010).
The source made the active and inactive calls. The rule behind the calls is not given here.

What was measured:
Homo sapiens [1] = organism: Homo sapiens; assay: Selectivity ratio of IC50 for human S1P3 receptor to IC50 for human S1P1 receptor by [33P]sphingosine-1-phosphate displacement assay
[2] = target: T1, Sphingosine 1-phosphate receptor 1 (Homo sapiens, UniProt P21453); assay: Displacement of [33P]sphingosine-1-phosphate from human S1P1 receptor expressed in HEK293T cells after 60 mins by scintillation counting; format: cell-based, HEK-293T
[3] = target: T2, Sphingosine 1-phosphate receptor 3 (Homo sapiens, UniProt Q99500); assay: Displacement of [33P]sphingosine-1-phosphate from human S1P3 receptor expressed in HEK293T cells after 60 mins by scintillation counting; format: cell-based, HEK-293T
[4] = target: T3, Sphingosine 1-phosphate receptor 4 (Homo sapiens, UniProt O95977); assay: Displacement of [33P]sphingosine-1-phosphate from human S1P4 receptor expressed in HEK293T cells after 60 mins by scintillation counting; format: cell-based, HEK-293T
T3 sequence (O95977 whole entry): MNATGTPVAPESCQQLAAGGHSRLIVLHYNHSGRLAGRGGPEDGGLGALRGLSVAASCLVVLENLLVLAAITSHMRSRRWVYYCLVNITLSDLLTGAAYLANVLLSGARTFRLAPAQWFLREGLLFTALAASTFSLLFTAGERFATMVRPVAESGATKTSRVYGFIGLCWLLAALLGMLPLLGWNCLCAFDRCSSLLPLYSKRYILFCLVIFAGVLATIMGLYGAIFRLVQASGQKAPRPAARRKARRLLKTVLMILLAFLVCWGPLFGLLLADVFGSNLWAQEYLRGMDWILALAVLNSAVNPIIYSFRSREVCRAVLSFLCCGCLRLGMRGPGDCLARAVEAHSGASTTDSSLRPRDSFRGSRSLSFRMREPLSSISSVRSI

[5] = target: T2, Sphingosine 1-phosphate receptor 3; assay: Agonist activity at human S1P3 receptor expressed in HEK293T cells assessed as stimulation of gamma-[35S]GTP binding after 30 mins by scintillation counting
[6] = target: Sphingosine 1-phosphate receptor 5 (Homo sapiens, UniProt Q9H228); assay: Displacement of [33P]sphingosine-1-phosphate from human S1P5 receptor expressed in HEK293T cells after 60 mins by scintillation counting; format: cell-based, HEK-293T
Homo sapiens [7] = organism: Homo sapiens; assay: Selectivity ratio of EC50 for human S1P3 receptor to EC50 for human S1P1 receptor by gamma-[35S]GTP binding assay; format: functional
[8] = target: T1, Sphingosine 1-phosphate receptor 1; assay: Agonist activity at human S1P1 receptor expressed in HEK293T cells assessed as stimulation of gamma-[35S]GTP binding after 30 mins by scintillation counting
Mus musculus [9] = assay: Metabolic stability in C57BL/6 mouse assessed as alcohol pro-drug to phosphate drug conversion at 10 mg/kg, po after 6 hrs; format: ADME, organism-based; parameters: dose 10 mg/kg, route oral; conditions: in vivo
How it was run: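 Alcohol pro-drug dosed orally to mouse at 10 mg/kg. At 6 h, the amount converted in vivo to the phosphate was determined and expressed as percent conversion of alcohol to phosphate.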

Mus musculus [10] = assay: Immunomodulatory activity in C57BL/6 mouse assessed as induction of lymphopenia at 10 mg/kg, po after 6 hrs by complete blood count analysis; format: functional
How it was run: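 Pro-drug alcohol given to mouse as a single oral dose of 10 mg/kg. Redistribution of circulating lymphocytes was measured 6 h post-dose and reported as percent lymphopenia.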

Mus musculus [11] = assay: Immunomodulatory activity in C57BL/6 mouse assessed as induction of lymphopenia at 0.3 to 10 mg/kg, po after 6 hrs by complete blood count analysis; format: functional, organism-based
How it was run: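 Mouse given a single oral dose of the pro-drug alcohol at 0.3, 1.0, 3.0 or 10.0 mg/kg alongside a vehicle group. Circulating lymphocyte redistribution was measured 6 h post-dose and expressed as lymphopenia relative to vehicle.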

[12] = target: T1, Sphingosine 1-phosphate receptor 1; assay: Ratio of compound IC50 to PPI-4667-P IC50 for human S1P1 receptor expressed in HEK293T cells; format: cell-based; conditions: HEK-293T

T1 sequence (P21453 whole entry): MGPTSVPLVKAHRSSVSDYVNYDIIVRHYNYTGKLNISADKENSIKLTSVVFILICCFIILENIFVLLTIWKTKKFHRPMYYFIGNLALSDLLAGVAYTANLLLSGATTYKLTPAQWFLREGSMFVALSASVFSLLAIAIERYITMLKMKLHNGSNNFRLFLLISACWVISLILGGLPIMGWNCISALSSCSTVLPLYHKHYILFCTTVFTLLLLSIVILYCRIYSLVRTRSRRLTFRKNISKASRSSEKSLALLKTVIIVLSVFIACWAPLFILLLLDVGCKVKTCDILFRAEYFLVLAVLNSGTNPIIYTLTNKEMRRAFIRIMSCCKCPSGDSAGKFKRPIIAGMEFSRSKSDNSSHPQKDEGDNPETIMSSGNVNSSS
Chain of Sphingosine 1-phosphate receptor 5 (Q9H228 whole entry): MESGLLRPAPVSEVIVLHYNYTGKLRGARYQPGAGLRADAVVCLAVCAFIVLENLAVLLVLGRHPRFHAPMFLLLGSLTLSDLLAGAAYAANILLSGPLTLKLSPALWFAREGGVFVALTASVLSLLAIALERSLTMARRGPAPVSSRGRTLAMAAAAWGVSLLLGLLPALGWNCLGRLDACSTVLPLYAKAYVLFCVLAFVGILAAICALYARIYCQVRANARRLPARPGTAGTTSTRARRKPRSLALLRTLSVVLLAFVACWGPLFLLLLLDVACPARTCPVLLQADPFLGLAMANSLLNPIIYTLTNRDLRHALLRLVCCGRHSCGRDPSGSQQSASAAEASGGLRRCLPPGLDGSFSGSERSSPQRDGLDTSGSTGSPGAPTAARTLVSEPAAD
T2 sequence (Q99500 whole entry): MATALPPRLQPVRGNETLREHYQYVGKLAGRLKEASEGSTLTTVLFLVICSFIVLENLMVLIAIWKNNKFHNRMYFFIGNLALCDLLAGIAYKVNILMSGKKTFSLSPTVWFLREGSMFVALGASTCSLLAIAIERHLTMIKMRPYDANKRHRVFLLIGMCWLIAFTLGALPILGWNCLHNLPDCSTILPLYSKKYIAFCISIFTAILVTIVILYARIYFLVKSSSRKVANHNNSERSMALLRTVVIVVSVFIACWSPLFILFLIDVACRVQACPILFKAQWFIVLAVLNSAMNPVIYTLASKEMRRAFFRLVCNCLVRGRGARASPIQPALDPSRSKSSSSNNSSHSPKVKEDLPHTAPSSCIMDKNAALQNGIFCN

| Ratio IC50 (Homo sapiens [1]) | IC50 [2] [nM] | IC50 [3] [nM] | EC50 [5] [nM] | EC50 [8] [nM] | Compound | other results |
| --- | --- | --- | --- | --- | --- | --- |
| > 476 | 21 | > 10000 | – | – | COC(=O)c1cc(NC(=O)[C@@](C)(N)COP(=O)(O)O)ccc1OCCc1ccc(-c2ccccc2)cc1 | – |
| 18800 | 0.24 | 4500 | > 3000 | 1.44 | C[C@](N)(COP(=O)(O)O)C(=O)Nc1ccc(OCCc2ccc(-c3ccccc3)cc2)c(C(F)(F)F)c1 | IC50 [4]: 3.4 nM; IC50 [6]: 87.2 nM; Ratio EC50 (Homo sapiens [7]): > 2080 |
| 542 | 6 | 3250 | – | – | Cc1cc(NC(=O)[C@@](C)(N)COP(=O)(O)O)ccc1OCCc1ccc(-c2ccccc2)cc1 | – |
| 769 | 1.3 | 1000 | – | – | C[C@](N)(COP(=O)(O)O)C(=O)Nc1ccc(OCCc2ccc(-c3ccccc3)cc2)c(Br)c1 | – |
| – | – | – | – | – | C[C@](N)(CO)C(=O)Nc1ccc(C(=O)CCc2ccc(-c3ccccc3)cc2)cc1 | Activity (Mus musculus [9]): 40%; Activity (Mus musculus [10]): 84% |
| 109 | 6.4 | 700 | – | – | C[C@](N)(COP(=O)(O)O)C(=O)Nc1ccc(OCCc2ccc(-c3ccccc3)cc2)cc1C(F)(F)F | – |
| – | > 10000 | > 10000 | – | – | C[C@](N)(COP(=O)(O)O)C(=O)Nc1ccc(OCCc2ccc(-c3ccccc3)cc2)c(C(=O)O)c1 | – |
| 356 | 0.8 | 285 | – | – | C[C@](N)(COP(=O)(O)O)C(=O)Nc1ccc(OCCc2ccc(-c3ccccc3)cc2)c(Cl)c1 | – |
| – | 150 | > 1000 | – | – | C[C@](N)(COP(=O)(O)O)C(=O)Nc1ccc(OCCc2ccc(-c3ccccc3)cc2)c(C(N)=O)c1 | – |
| > 10000 | 9.4 | > 100000 | > 3000 | 22.4 | C[C@](N)(COP(=O)(O)O)c1nc(-c2ccc(OCCc3ccc(-c4ccccc4)cc3)c(C(F)(F)F)c2)c[nH]1 | IC50 [4]: 6.5 nM; IC50 [6]: 184 nM; Ratio EC50 (Homo sapiens [7]): > 134; Activity (Mus musculus [9]): 6.8%; Activity (Mus musculus [10]): 64% |
| 19 | – | – | 54.8 | 2.2 | C[C@](N)(COP(=O)(O)O)c1nc(-c2ccc(OCc3ccc(-c4ccccc4)cc3)cc2)c[nH]1 | Ratio EC50 (Homo sapiens [7]): 25 |
| 8700 | 0.23 | 2000 | > 3000 | 1.62 | C[C@](N)(COP(=O)(O)O)c1nc(-c2ccc(OCc3ccc(-c4ccccc4)cc3)c(C(F)(F)F)c2)c[nH]1 | IC50 [4]: 4.4 nM; IC50 [6]: 9.6 nM; Ratio EC50 (Homo sapiens [7]): > 1850; Activity (Mus musculus [9]): 70.1%; Activity (Mus musculus [10]): 85% |
| – | 500 | > 1000 | – | – | CNC(=O)c1cc(NC(=O)[C@@](C)(N)COP(=O)(O)O)ccc1OCCc1ccc(-c2ccccc2)cc1 | – |
| 917 | 4.14 | 3800 | > 3000 | 18.3 | C[C@](N)(COP(=O)(O)O)C(=O)Nc1ccc(C(=O)CCc2ccc(-c3ccccc3)cc2)cc1 | IC50 [4]: 13.1 nM; IC50 [6]: 1360 nM; Ratio EC50 (Homo sapiens [7]): > 164 |
| – | – | – | – | – | C[C@](N)(CO)c1nc(-c2ccc(OCc3ccc(-c4ccccc4)cc3)c(C(F)(F)F)c2)c[nH]1 | Activity (Mus musculus [11]): Active |
| 588 | 3.4 | 2000 | – | – | C[C@](N)(COP(=O)(O)O)C(=O)Nc1ccc(OCCc2ccc(-c3ccccc3)cc2)c(C#N)c1 | Ratio IC50 [12]: 3 |
| – | – | – | – | – | C[C@](N)(CO)C(=O)Nc1ccc(OCCc2ccc(-c3ccccc3)cc2)cc1 | Activity (Mus musculus [9]): 14% |
| – | – | – | – | – | C[C@](N)(CO)C(=O)Nc1ccc(C(=O)NCc2ccc(-c3ccccc3)cc2)cc1 | Activity (Mus musculus [10]): 32% |
| 190 | – | – | 120 | 0.52 | C[C@](N)(COP(=O)(O)O)C(=O)Nc1ccc(OCCc2ccc(-c3ccccc3)cc2)cc1 | IC50 [4]: 10.3 nM; IC50 [6]: 43.6 nM; Ratio EC50 (Homo sapiens [7]): 231 |
| – | – | – | – | – | C[C@](N)(CO)C(=O)Nc1ccc(SCCc2ccc(-c3ccccc3)cc2)cc1 | Activity (Mus musculus [10]): 21% |

| Compound | Ratio IC50 (Homo sapiens [1]) | IC50 [2] [nM] | IC50 [3] [nM] | EC50 [5] [nM] | EC50 [8] [nM] | other results |
| --- | --- | --- | --- | --- | --- | --- |
| CCCCCCCCCCCCC/C=C/[C@@H](O)[C@@H](N)COP(=O)(O)O | – | 0.78 | 0.92 | 2.4 | 5.6 | IC50 [4]: 1.04 nM |
